Calls of active or inactive are those of the source. No cut-off for these calls is given here.
Legend:
[1] = Inhibition of gamma radiation-induced lipid peroxidation in liposomes; format: functional
Method in brief: (§1)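 Liposomal suspensions, N2O/O2-purged, pH 7.4 phosphate buffer, exposed to a constant 280 Gy γ-dose (Fricke dosimetry). Peroxidation followed as TBARS with compound at 0.025–0.150 mM. IC50 is the concentration giving 50% inhibition of lipid peroxidation.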

[2] = Glutathione peroxidase activity assessed by GSH-GSSG coupled assay; format: functional
Method in brief: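 GPx-like activity measured by GSH–GSSG coupled assay: glutathione reductase 0.3 U/ml, NADPH 0.25 mM, GSH 0.5–6 mM, compound 0.025 mM (in methanol, 2% in buffer), H2O2 1 mM substrate. NADPH loss at 340 nm fitted to an exponential; initial rates from ε 6220 M-1 cm-1, corrected for uncatalysed H2O2–GSH reaction. Km and Vmax from Lineweaver–Burk plots.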

[3] = Effect on gamma irradiation-induced TBARS formation in liposomes at 50 uM; format: functional; method in brief: as §1
Armoracia rusticana = assay: Inhibition of horseradish peroxidase at 100 uM
Method in brief: (§2)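 HRP (70 nM) with ABTS2- as substrate, with or without selenium compound at 0.06–0.1 mM. Reaction started by adding H2O2. Initial rates taken from the absorbance change at 645 nm (ABTS radical cation). Activity without compound set to 100%.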

[4] = Inhibition of horseradish peroxidase by spectrophotometric method; set-up: species or system Armoracia rusticana; method in brief: as §2
[5] = Antioxidant activity assessed by singlet oxygen quenching ability; format: functional
[6] = Antioxidant activity assessed by singlet oxygen quenching ability at 1mM; format: functional
[7] = Inhibition of gamma radiation-induced lipid peroxidation in liposomes at 200 uM; format: functional

Structure (SMILES) | IC50 [1] [µM] | Km [2] [mM] | Activity ([3]; Liposome) | inhibition (Armoracia rusticana) [%] | IC50 [4] [µM] | Activity [5] | Activity [6] | inhibition [7] [%] | Activity [3]
C[Se]c1ccccc1C(=O)Nc1ccccc1 | 100 | 5.25 | Active | 25.5 | > 100 | Active |  |  | 
O=C(Nc1ccccc1)c1ccccc1[Se]Cc1ccccc1 | 75 | 2.2 | Active | 33.1 | > 100 | Active |  |  | 
O=C(Nc1ccccc1)c1ccccc1[Se][Se]c1ccccc1C(=O)Nc1ccccc1 [EBSELEN DISELENIDE] |  |  | Active |  | 50 |  | inactive | 19 | 
O=C(Nc1ccccc1)c1ccccc1[Te][Te]c1ccccc1C(=O)Nc1ccccc1 [EBSELEN DITELLURIDE] | 175 | 2.3 | Active |  | 17.3 | Active |  |  | 
O=c1c2ccccc2[se]n1-c1ccccc1 [EBSELEN] | 25 | 13.2 |  |  | 16.9 | Active |  |  | Active
